In ChEMBL document CHEMBL4138107, “The discovery of novel, potent ERR-alpha inverse agonists for the treatment of triple negative breast cancer” (Eur J Med Chem, 2017):
One block for each compound: values may come before it. The source made the active and inactive calls. The rule behind the calls is not given here.

What was measured:
[1] = biological target: T1, Steroid hormone receptor ERR1 (Homo sapiens, UniProt P11474); assay: Inverse agonist activity at GAL4-DNA binding domain-fused human ERRalpha ligand binding domain expressed in HEK293 cells assessed as inhibition of transcriptional activity after 48 hrs by luciferase reporter gene assay; type: cell-based
T1 sequence (P11474 whole entry): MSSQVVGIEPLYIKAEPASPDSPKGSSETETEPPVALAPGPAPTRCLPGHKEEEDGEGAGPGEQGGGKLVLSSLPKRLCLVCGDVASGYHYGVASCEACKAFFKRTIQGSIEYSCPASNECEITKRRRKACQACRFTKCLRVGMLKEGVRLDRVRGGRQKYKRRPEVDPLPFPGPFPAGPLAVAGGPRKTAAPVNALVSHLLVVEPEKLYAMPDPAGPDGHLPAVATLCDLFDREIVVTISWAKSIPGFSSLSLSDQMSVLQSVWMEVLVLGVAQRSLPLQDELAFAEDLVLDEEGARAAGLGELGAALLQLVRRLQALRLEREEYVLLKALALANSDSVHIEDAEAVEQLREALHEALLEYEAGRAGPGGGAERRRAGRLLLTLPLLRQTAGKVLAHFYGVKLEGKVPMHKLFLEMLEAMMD
In short: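 HEK293 cells at 1×10⁵/well in DMEM with 10% FBS, transfected at 70-80% confluency. Per well: 20 ng GAL4-DBD-ERRα-LBD, 20 ng UAS-Luc reporter and 5 ng pRL-TK control. After 6 h at 37°C, vehicle (0.05% DMSO) or compound added for 48 h. Dual-luciferase read-out.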

MDA-MB-231 [2] = assay: Antitumor activity against human MDA-MB-231 cells xenografted in BALB/c nude mouse assessed as tumor size at 30 mg/kg administered every other day for 28 days measured after 30 days relative to control; type: functional
In short: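 MDA-MB-231 cells suspended in PBS injected subcutaneously into the right flank of 6-week-old BALB/c nude mice. Once tumors averaged >100 mm³, mice were randomized into groups of 10 and given vehicle, test compound or cyclophosphamide 30 mg/kg, dosed every other day. Mice were weighed 3 times weekly. Tumor volume = length × width² × 0.5 and was compared with the vehicle group.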

HeLa = assay: Antiproliferative activity against human HeLa cells after 48 hrs by CCK-8 assay; type: functional, cell-based
PC-3 = assay: Antiproliferative activity against human PC3 cells after 48 hrs by CCK-8 assay; type: functional, cell-based; settings: PC-3, 48 h
MDA-MB-231 [3] = assay: Antitumor activity against human MDA-MB-231 cells xenografted in BALB/c nude mouse assessed as tumor volume at 30 mg/kg administered every other day for 28 days and measured after 30 days (reference value: 1500 mm3); type: functional
MDA-MB-231 [4] = assay: Induction of ROS generation in human MDA-MB-231 cells after 24 hrs by DCFH-DA staining based fluorescence assay; type: functional, cell-based
In short: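 MDA-MB-231 cells in 96-well plates pretreated with 1-30 µmol/l compound for 24 h at 37 °C. Then loaded with DCFH-DA (10 µmol/l) for 30 min. Fluorescence read at ex 488/em 535 nm on a plate reader and expressed relative to untreated cells. Mean ± SEM, n=4.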

MDA-MB-231 [5] = assay: Effect on steady state ERRalpha mRNA expression in human MDA-MB-231 cells at 5 to 10 uM after 48 hrs by qRT-PCR analysis; type: ADME, cell-based; settings: mda-mb-231, 48 h
T47D = assay: Antiproliferative activity against human T47D cells harboring ER after 48 hrs by CCK-8 assay; type: functional, cell-based
MDA-MB-231 [6] = assay: Antitumor activity against human MDA-MB-231 cells xenografted in BALB/c nude mouse assessed as reduction in tumor growth at 30 to 100 mg/kg administered every other day […]; type: functional, organism-based
MDA-MB-231 [7] = assay: Cell migration rate in human MDA-MB-231 cells at 10 uM after 48 hrs by crystal violet staining-based transwell assay relative to control; settings: MDA-MB-231, 48 h
MDA-MB-231 [8] = assay: Cell migration rate in human MDA-MB-231 cells at 5 uM after 48 hrs by crystal violet staining-based transwell assay relative to control; settings: MDA-MB-231, 48 h
LNCaP = assay: Antiproliferative activity against human LNCAP cells after 48 hrs by CCK-8 assay; type: functional, cell-based
MDA-MB-231 [9] = assay: Cell migration rate in human MDA-MB-231 cells at 20 uM after 48 hrs by crystal violet staining-based transwell assay relative to control; settings: MDA-MB-231, 48 h
MCF7 = assay: Antiproliferative activity against human MCF7 cells harboring ER after 48 hrs by CCK-8 assay; type: functional, cell-based; settings: MCF7, 48 h
MDA-MB-435 = assay: Antiproliferative activity against ER deficient human MDA-MB-435 cells after 48 hrs by CCK-8 assay; type: functional, cell-based; settings: MDA-MB-435, 48 h
MDA-MB-231 [10] = assay: Inhibition of cell migration in human MDA-MB-231 cells […] by crystal violet staining-based transwell assay; type: functional
[11] = biological target: T2, Steroid hormone receptor ERR1 (Homo sapiens) (UniProt P11474); assay: Inverse agonist activity at ERRalpha in human MDA-MB-231 cells assessed as down regulation of osteopontin mRNA expression at 5 to 10 uM after 48 hrs by qRT-PCR analysis; type: cell-based
T2 sequence (whole entry): T1 sequence (P11474 whole entry)
In short: (§1)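 MDA-MB-231 cells in 6-well plates at […]. Exposed to vehicle (DMSO) or compound for 48 h, then mRNA of ERRα target genes (PGC-1α, PDK4, osteopontin/SPP1, pS2/TFF1) quantified by real-time RT-PCR. Mean ± S.E.M. of three independent experiments.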

A549 = assay: Antiproliferative activity against human A549 cells after 48 hrs by CCK-8 assay; type: functional, cell-based; settings: A549, 48 h
MDA-MB-231 [12] = assay: Antiproliferative activity against ER deficient human MDA-MB-231 cells after 48 hrs by CCK-8 assay; type: functional, cell-based; settings: MDA-MB-231, 48 h
In short: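 Cells seeded in 96-well plates and cultured overnight, then exposed to a range of compound concentrations for 48 h. CCK-8 reagent added and incubated 2 h at 37°C. Read-out is optical density at 450 nm. MDA-MB-231 maintained in L-15 with 10% FBS, L-glutamine, sodium pyruvate, pen/strep at 37°C, 5% CO2.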

[13] = biological target: T2, Steroid hormone receptor ERR1 (Homo sapiens); assay: Inverse agonist activity at ERRalpha in human MDA-MB-231 cells assessed as down regulation of pS2 mRNA expression at 5 to 10 uM after 48 hrs by qRT-PCR analysis; type: cell-based; in short: as §1
MDA-MB-231 [14] = assay: Induction of apoptosis in human in human MDA-MB-231 cells at 10 uM after 48 hrs by Annexin V-FITC staining based fluorescence microscopic analysis
[15] = biological target: T2, Steroid hormone receptor ERR1 (Homo sapiens); assay: Inverse agonist activity at ERRalpha in human MDA-MB-231 cells assessed as down regulation of PGC-1alpha mRNA expression at 5 to 10 uM after 48 hrs by qRT-PCR analysis; type: cell-based; in short: as §1
[16] = biological target: T2, Steroid hormone receptor ERR1 (Homo sapiens); assay: Inverse agonist activity at ERRalpha in human MDA-MB-231 cells assessed as down regulation of PDK4 mRNA expression at 5 to 10 uM after 48 hrs by qRT-PCR analysis; type: cell-based; in short: as §1
[17] = biological target: T1, Steroid hormone receptor ERR1; assay: (§2) Inhibition of fluorescein-labeled PGC-1alpha binding to GAL4-DNA binding domain-fused human ERRalpha ligand binding domain expressed in HEK293 cells in presence of terbium chelate by TR-FRET assay; type: cell-based
[18] = biological target: T2, Steroid hormone receptor ERR1 (Homo sapiens); assay: as §2; type: cell-based

Structure (SMILES): O=P1(N(CCCl)CCCl)NCCCO1 (centres undefined) [CYCLOPHOSPHAMIDE ANHYDROUS]
Activity (MDA-MB-231 [2]): 50.1%

Structure (SMILES): CCOc1cc(NS(C)(=O)=O)c(OCC)cc1CNC(=O)Nc1ccc(OCc2ccccc2)c(C(=O)OC)c1
IC50 [1]: 4.06 µM

Structure (SMILES): CCCCOc1ccc(NC(=O)NCc2cc(OCC)c(NS(C)(=O)=O)cc2OCC)cc1C(=O)OC
IC50 [1]: 3.43 µM

Structure (SMILES): CCOc1cc(NS(C)(=O)=O)c(OCC)cc1CNC(=O)Nc1ccccc1
IC50 [1]: 21.1 µM

Continued, in another order:

IC50 [1]: 3.81 µM
Structure (SMILES): CCOc1cc(NS(C)(=O)=O)c(OCC)cc1CNC(=O)Nc1ccc(OCC)c(C(=O)NCc2ccccc2)c1

IC50 [1]: 3.72 µM
Structure (SMILES): CCOc1cc(NS(C)(=O)=O)c(OCC)cc1CNC(=O)Nc1ccc(OCC)c(C(=O)Nc2ccccc2)c1

IC50 [1]: 3.04 µM
Structure (SMILES): CCOc1cc(NS(C)(=O)=O)c(OCC)cc1CNC(=O)Nc1ccc(OCC)c(C(=O)Nc2ccc(C)cc2)c1

IC50 [1]: 4.23 µM
Structure (SMILES): CCOc1cc(NS(C)(=O)=O)c(OCC)cc1CNC(=O)Nc1ccc(OCC)c(C(=O)Nc2cccc(OC)c2)c1

IC50 (HeLa): 6.25 µM
IC50 [1]: 1.9 µM
IC50 (PC-3): 5.01 µM
IC50 (T47D): 8.31 µM
IC50 (LNCaP): 11.4 µM
IC50 (MCF7): 14.1 µM
IC50 (MDA-MB-435): 2.53 µM
Activity [11]: Active
IC50 (A549): 4.84 µM
IC50 (MDA-MB-231 [12]): 1.46 µM
Activity [13]: Active
Activity [15]: Active
Activity [16]: Active
IC50 [17]: 0.61 µM
inhibition [18]: Dose-dependent effect
Structure (SMILES): CCOc1cc(NS(C)(=O)=O)c(OCC)cc1CNC(=O)Nc1ccc(OCC)c(C(=O)NCc2ccc(OC)cc2)c1
Activity (MDA-MB-231 [3]): 720 mm3
Activity (MDA-MB-231 [4]): Active
Activity (MDA-MB-231 [5]): Non-Toxic
TGI (MDA-MB-231 [6]): Active
migration rate % at 10 µM (MDA-MB-231 [7]): 39.3%
Activity (MDA-MB-231 [2]): 40.9%
migration rate % at 5 µM (MDA-MB-231 [8]): 53.2%
migration rate % at 20 µM (MDA-MB-231 [9]): 17.8%
inhibition (MDA-MB-231 [10]): Dose-dependent effect
Activity (MDA-MB-231 [14]): Active

IC50 [1]: 3.48 µM
Structure (SMILES): CCOc1cc(NS(C)(=O)=O)c(OCC)cc1CNC(=O)Nc1ccc(OCC)c(C(=O)NC(C)C)c1
